Target: Keap1/Nrf2 (Homo sapiens, UniProt Q14145)
Test: Inhibition of Keap1-Nrf2 Interaction (unknown origin) by fluorescence anisotropy
Type: protein assay
Details: not given

Chain of Keap1/Nrf2 (Q16236 whole entry): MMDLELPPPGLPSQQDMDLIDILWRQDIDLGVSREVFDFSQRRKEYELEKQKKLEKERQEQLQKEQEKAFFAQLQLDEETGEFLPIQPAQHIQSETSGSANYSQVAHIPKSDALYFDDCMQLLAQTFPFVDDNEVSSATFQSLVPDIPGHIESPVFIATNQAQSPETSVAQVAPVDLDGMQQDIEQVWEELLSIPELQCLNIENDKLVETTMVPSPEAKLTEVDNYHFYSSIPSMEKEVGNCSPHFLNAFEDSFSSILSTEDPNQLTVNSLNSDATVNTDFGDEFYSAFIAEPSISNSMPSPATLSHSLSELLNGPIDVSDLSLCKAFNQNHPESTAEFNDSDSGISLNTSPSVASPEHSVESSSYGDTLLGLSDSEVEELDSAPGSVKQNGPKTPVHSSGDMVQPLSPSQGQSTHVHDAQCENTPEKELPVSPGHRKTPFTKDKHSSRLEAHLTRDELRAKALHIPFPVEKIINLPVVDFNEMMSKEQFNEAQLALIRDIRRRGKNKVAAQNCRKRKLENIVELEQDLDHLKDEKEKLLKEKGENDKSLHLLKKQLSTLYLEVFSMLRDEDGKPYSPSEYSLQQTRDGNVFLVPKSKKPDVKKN
Chain of Keap1/Nrf2 (Q14145 whole entry): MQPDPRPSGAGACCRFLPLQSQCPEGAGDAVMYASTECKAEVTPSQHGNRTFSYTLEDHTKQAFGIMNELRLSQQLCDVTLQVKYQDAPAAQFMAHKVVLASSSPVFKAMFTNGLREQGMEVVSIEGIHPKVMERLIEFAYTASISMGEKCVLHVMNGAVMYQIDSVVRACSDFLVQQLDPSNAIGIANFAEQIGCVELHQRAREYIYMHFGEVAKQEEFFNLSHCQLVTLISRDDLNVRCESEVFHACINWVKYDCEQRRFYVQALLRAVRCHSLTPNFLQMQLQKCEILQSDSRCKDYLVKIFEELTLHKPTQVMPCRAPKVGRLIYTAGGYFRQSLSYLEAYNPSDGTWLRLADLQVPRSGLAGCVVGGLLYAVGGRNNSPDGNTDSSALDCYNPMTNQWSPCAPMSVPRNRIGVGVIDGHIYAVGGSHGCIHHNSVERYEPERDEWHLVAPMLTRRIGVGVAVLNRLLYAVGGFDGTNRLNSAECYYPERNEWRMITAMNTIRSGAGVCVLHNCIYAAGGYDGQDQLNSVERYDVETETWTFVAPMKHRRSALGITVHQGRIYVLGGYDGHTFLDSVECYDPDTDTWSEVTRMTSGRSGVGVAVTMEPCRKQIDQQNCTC

First: COc1ccc(S(=O)(=O)Nc2cnc(N(C(C)C(=O)O)S(=O)(=O)c3ccc(OC)cc3)c3ccccc23)cc1 (stereo not given)
Second: COc1ccc(S(=O)(=O)Nc2cnc(N(CC(=O)O)S(=O)(=O)c3ccc(OC)cc3)c3ccccc23)cc1
The IC50 of the first is 10-fold higher: 2300 nM for the first, 230 nM for the second.

COc1ccc(S(=O)(=O)N(CC(=O)O)c2ncc(N(CC(F)(F)F)S(=O)(=O)c3ccc(F)cc3)c3ccccc23)cc1 and COc1ccc(S(=O)(=O)N(CC(F)(F)F)c2cnc(N(CC(=O)O)S(=O)(=O)c3ccc(F)cc3)c3ccccc23)cc1 are within 1.5-fold of each other in IC50: 120 nM for the first, 130 nM for the second.

O=C(O)CN(c1ncc(N(CC(F)(F)F)S(=O)(=O)c2ccc(F)cc2)c2ccccc12)S(=O)(=O)c1ccc(F)cc1 and O=C(O)CN(c1cnc(N(CC(=O)O)S(=O)(=O)c2ccc(F)cc2)c2ccccc12)S(=O)(=O)c1ccc(F)cc1 are within 1.5-fold of each other in IC50: 420 nM for the first, 430 nM for the second.

O=C(O)CN(c1cnc(N(CC(=O)O)S(=O)(=O)c2ccc(O)cc2)c2ccccc12)S(=O)(=O)c1ccc(O)cc1 and COc1ccc(S(=O)(=O)N(CC(=O)O)c2cnc(N(CC(=O)O)S(=O)(=O)c3ccc(F)cc3)c3ccccc23)cc1 are within 1.5-fold of each other in IC50: 350 nM for the first, 280 nM for the second.

First: COc1ccc(S(=O)(=O)N(CCF)c2cnc(N(CC(=O)O)S(=O)(=O)c3ccc(OC)cc3)c3ccccc23)cc1
Second: COc1ccc(S(=O)(=O)N(CC(F)F)c2cnc(N(CC(=O)O)S(=O)(=O)c3ccc(OC)cc3)c3ccccc23)cc1
The IC50 of the first is 3.8-fold higher: 210 nM for the first, 55 nM for the second.

COc1ccc(S(=O)(=O)N(C)c2cnc(N(CC(=O)O)S(=O)(=O)c3ccc(OC)cc3)c3ccccc23)cc1 and COc1ccc(S(=O)(=O)Nc2ncc(N(CC(=O)O)S(=O)(=O)c3ccc(OC)cc3)c3ccccc23)cc1 are within 1.5-fold of each other in IC50: 1000 nM for the first, 1100 nM for the second.

In the case of COc1ccc(S(=O)(=O)N(CC(=O)O)c2ncc(N(CC(=O)O)S(=O)(=O)c3ccc(F)cc3)c3ccccc23)cc1, the IC50 is reported as 240 nM.

System: not listed separately
Test: Partition coefficient, logD between n-octanol and pH 7.4 buffer by HPLC analysis
Type: physicochemical
Details: n-octanol/pH 7.4 buffer

Going from COc1ccc(S(=O)(=O)Nc2cnc(N(C(C)C(=O)O)S(=O)(=O)c3ccc(OC)cc3)c3ccccc23)cc1 (stereo not given) to COc1ccc(S(=O)(=O)Nc2ncc(N(CC(=O)O)S(=O)(=O)c3ccc(OC)cc3)c3ccccc23)cc1, the logD rises from -1.1 to -0.5.

COc1ccc(S(=O)(=O)N(CC(=O)O)c2ncc(N(CC(F)(F)F)S(=O)(=O)c3ccc(F)cc3)c3ccccc23)cc1 and COc1ccc(S(=O)(=O)N(CC(F)(F)F)c2cnc(N(CC(=O)O)S(=O)(=O)c3ccc(F)cc3)c3ccccc23)cc1 are within 0.2 log units of each other in logD: 0.5 for the first, 0.6 for the second.

O=C(O)CN(c1ncc(N(CC(F)(F)F)S(=O)(=O)c2ccc(F)cc2)c2ccccc12)S(=O)(=O)c1ccc(F)cc1 and COc1ccc(S(=O)(=O)N(CC(F)(F)F)c2cnc(N(CC(=O)O)S(=O)(=O)c3ccc(OC)cc3)c3ccccc23)cc1 are within 0.2 log units of each other in logD: 0.6 for the first, 0.5 for the second.

First: COc1ccc(S(=O)(=O)N(CCF)c2cnc(N(CC(=O)O)S(=O)(=O)c3ccc(OC)cc3)c3ccccc23)cc1
Second: COc1ccc(S(=O)(=O)N(CC(F)F)c2cnc(N(CC(=O)O)S(=O)(=O)c3ccc(OC)cc3)c3ccccc23)cc1
The logD of the first is lower: -0.1 for the first, 0.2 for the second.

First: COc1ccc(S(=O)(=O)N(C)c2cnc(N(CC(=O)O)S(=O)(=O)c3ccc(OC)cc3)c3ccccc23)cc1
Second: COc1ccc(S(=O)(=O)N(CC(=O)O)c2cnc(N(CC(=O)O)S(=O)(=O)c3ccc(F)cc3)c3ccccc23)cc1
The logD of the first is higher: 0 for the first, -1.9 for the second.

In the case of COc1ccc(S(=O)(=O)N(CC(=O)O)c2ncc(N(CC(=O)O)S(=O)(=O)c3ccc(F)cc3)c3ccccc23)cc1, the logD is reported as -1.8.

System: not listed separately
Test: Half life in human liver microsomes in presence of NADPH by LC-MS/MS analysis
Type: ADME, Microsome
Details: not given

With COc1ccc(S(=O)(=O)N(CC(=O)O)c2ncc(N(CC(F)(F)F)S(=O)(=O)c3ccc(F)cc3)c3ccccc23)cc1 the t1/2 was > 180 min.
With O=C(O)CN(c1ncc(N(CC(F)(F)F)S(=O)(=O)c2ccc(F)cc2)c2ccccc12)S(=O)(=O)c1ccc(F)cc1 the t1/2 was > 180 min.
With COc1ccc(S(=O)(=O)N(CC(F)(F)F)c2cnc(N(CC(=O)O)S(=O)(=O)c3ccc(F)cc3)c3ccccc23)cc1 the t1/2 was > 180 min.

First: O=C(O)CN(c1cnc(N(CC(=O)O)S(=O)(=O)c2ccc(O)cc2)c2ccccc12)S(=O)(=O)c1ccc(O)cc1
Second: COc1ccc(S(=O)(=O)N(CCF)c2cnc(N(CC(=O)O)S(=O)(=O)c3ccc(OC)cc3)c3ccccc23)cc1
The t1/2 of the first is 19-fold lower: 3 min for the first, 58 min for the second.

COc1ccc(S(=O)(=O)N(CC(F)(F)F)c2cnc(N(CC(=O)O)S(=O)(=O)c3ccc(OC)cc3)c3ccccc23)cc1 and COc1ccc(S(=O)(=O)N(CC(F)F)c2cnc(N(CC(=O)O)S(=O)(=O)c3ccc(OC)cc3)c3ccccc23)cc1 are within 1.5-fold of each other in t1/2: 136 min for the first, 97 min for the second.

Compared with COc1ccc(S(=O)(=O)Nc2cnc(N(CC(=O)O)S(=O)(=O)c3ccc(OC)cc3)c3ccccc23)cc1, COc1ccc(S(=O)(=O)N(C)c2cnc(N(CC(=O)O)S(=O)(=O)c3ccc(OC)cc3)c3ccccc23)cc1 is 6.2-fold lower in t1/2: 37 min for the first, 6 min for the second.

Target: T1, Keap1/Nrf2 (Homo sapiens) (UniProt Q16236+Q14145)
Test: Inhibition of Keap1-Nrf2 Interaction in human HaCaT cells assessed as increase in Nrf2 protein level at 0.25 uM incubated for 16 hrs by Western blot analysis relative to control
Type: cell-based
Details: not given
In short: (§1)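 HaCaT keratinocytes were grown in DMEM with 10% FBS and 1% antibiotics, then treated at 70–80% confluence in complete medium, with DMSO as vehicle. RIPA lysates (~40 μg protein) were run on 10% SDS-PAGE and immunoblotted for NRF2 and NQO1, with β-actin as loading control and chemiluminescent detection. Values are mean fold change versus DMSO from two biological replicates.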

T1 sequence (Q14145 whole entry, looked up): as the sequence (Q14145 whole entry) above
T1 sequence (Q16236 whole entry, looked up): as the sequence (Q16236 whole entry) above

With COC(=O)[C@]12CCC(C)(C)C[C@H]1[C@H]1C(=O)C=C3[C@@]4(C)C=C(C#N)C(=O)C(C)(C)[C@@H]4CC[C@@]3(C)[C@]1(C)CC2 the fold change (FC) was 3.34.

Target: T1, Keap1/Nrf2 (Homo sapiens)
Test: Inhibition of Keap1-Nrf2 Interaction in human HaCaT cells assessed as increase in NQO1 protein level at 0.25 uM incubated for 16 hrs by Western blot analysis relative to control
Type: cell-based
Details: not given
In short: as §1

COC(=O)[C@]12CCC(C)(C)C[C@H]1[C@H]1C(=O)C=C3[C@@]4(C)C=C(C#N)C(=O)C(C)(C)[C@@H]4CC[C@@]3(C)[C@]1(C)CC2 gave a fold change (FC) of 1.43.

Source: ChEMBL document CHEMBL4602608, “Isoquinoline Kelch-like ECH-Associated Protein 1-Nuclear Factor (Erythroid-Derived 2)-like 2 (KEAP1-NRF2) Inhibitors with High Metabolic Stability” (J Med Chem, 2020)
